Measured values: ChEMBL document CHEMBL1124167, “Syntheses and gastric acid antisecretory properties of the H2-receptor antagonist. N-[3-[3-(1-piperidinylmethyl)phenoxy]propyl]thieno[3,4-d]isot hiazol-3-amine 1,1-dioxide and related derivatives” (J Med Chem, 1988)
Calls of active or inactive are those of the source. The calls are words filed in the database; no cut-off is given here.

organism: Canis familiaris; test: Efficacy against histamine stimulation was determined in dog; assay type: functional; conditions: Canis lupus familiaris
How it was run: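 Gastric pouch dogs fasted 18 h with water, baseline from two 15-min samples. Drug in 0.9% saline given by oral gavage 30 min before histamine diphosphate (64 μg/kg base, sc). Samples collected at 15-min intervals and acid titrated to pH 7.0 with 0.1 N NaOH. Total acid output summed over 1 h, percent inhibition vs the same dog's saline run, runs ≥3 days apart.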

Going from `CN/C(=C\[N+](=O)[O-])NCCSCc1ccc(CN(C)C)o1` [RANITIDINE] to `O=S1(=O)N=C(NCCCOc2cccc(CN3CCCCC3)c2)c2cscc21`, the ED50 falls from 0.93 mg/kg to 0.35 mg/kg (2.7-fold).

tested on: Rattus norvegicus; test: In vivo inhibitory activity against basal acid secretion in pylorus-ligated rat was determined at a dose of 4 mg/kg; assay type: functional; conditions: not given
How it was run: (§1)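 Male SD/CD rats (190–260 g), fasted 24 h with water, groups of 10. Pylorus ligated under methohexital (40 mg/kg). Drug in 0.25% aqueous methylcellulose given intraduodenally (1 mL/kg) right after ligation. Killed 4 h later. Gastric juice volume × acid concentration (titration to pH 7.0 with 0.1 N NaOH) gives total acid output, expressed as percent inhibition vs vehicle controls.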

Compared with `O=S1(=O)N=C(NCCCOc2cccc(CN3CC=CCC3)c2)c2cscc21`, `Cl.O=S1(=O)N=C(NCCCOc2cccc(CN3CCCC3)c2)c2cscc21` is higher in Total acid output: 18% for the first, 19% for the second.

First: CCCN(CCC)Cc1cccc(OCCCNC2=NS(=O)(=O)c3cscc32)c1.Cl
Second: O=Cc1cccc(OCCCNC2=NS(=O)(=O)c3cscc32)c1
The Total acid output of the first is lower: 16% for the first, 89% for the second.

`N=C(N)Nc1nc(CSCCNC2=NS(=O)(=O)c3cscc32)cs1` showed a Total acid output of 83%.

tested on: Rattus norvegicus; test: In vivo inhibitory activity against basal acid secretion in pylorus-ligated rat was determined at a dose of 8 mg/kg; assay type: functional; conditions: not given; how it was run: as §1

First: NS(=O)(=O)c1cscc1C(=O)NCCCOc1cccc(C=O)c1
Second: Cl.NS(=O)(=O)c1cscc1C(=O)NCCCOc1cccc(CN2CCCCC2)c1.O
The Total acid output of the first is higher: 94% for the first, 36% for the second.

Compared with `Cc1[nH]cnc1CSCCNC1=NS(=O)(=O)c2cscc21`, `O=S1(=O)N=C(NCCCOc2ccc(CN3CCCCC3)cc2)c2cscc21` is lower in Total acid output: 87% for the first, 21% for the second.

Compared with `O=C(c1cccc(OCCCNC2=NS(=O)(=O)c3cscc32)c1)N1CCCCC1`, `O=S1(=O)N=C(NCCCOc2cccc(CN3CCCCC3)c2)c2cscc21` is lower in Total acid output: 94% for the first, 16% for the second.

`O=S1(=O)N=C(NCCCOc2cccc(CN3CCCCC3)c2)c2sccc21` showed a Total acid output of 12%.

tested on: Rattus norvegicus; test: In vivo inhibitory activity against basal acid secretion in pylorus-ligated rat was determined at a dose of 4 mg/kg; Inactive; conditions: not given

For `O=Cc1cccc(OCCCNC2=NS(=O)(=O)c3cscc32)c1`, the Activity was “inactive”.
